Results as given in ChEMBL document CHEMBL3994584, “Identification of novel fluorescent probes preventing PrPSc replication in prion diseases” (Eur J Med Chem, 2017).
Active and inactive are the calls of the source. The calls are words filed in the database; no cut-off is given here.

Legend:
N2a = test: Effect on cellular prion protein level in mouse N2A cells up to 10 uM incubated for 5 days by Western blot method; format: functional, cell-based
Method in brief: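 Non-infected N2a cells were treated at 0.1, 1 and 10 μM for 5 days. Lysates (50 µg protein, no PK digestion) were immunoblotted with anti-PrP Fab W226. PrPC was normalized to actin, with untreated controls set to 100%. Done in triplicate.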

Mus musculus [1] = species on record: Mus musculus; test: Antiprion activity against mouse prion protein RML infected mouse ScN2a cells assessed as proteinase K-resistant PrPSc level at 10 uM incubated for 5 days followed by proteinase K digestion by Western blot method relative to control
Method in brief: (§1)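 RML-infected ScN2a cells were treated with 0.1, 1 and 10 μM for 5 days, with DMSO ≤0.1% final. Lysates (500 μg protein) were digested with 10 μg PK for 1 h at 37 °C, stopped with 2 mM PMSF and ultracentrifuged. Pellets were run on SDS-PAGE and immunoblotted with anti-PrP Fab W226, with ECL detection. Densitometry gave PK-resistant PrPSc over total PrP, with untreated set to 100%. Three independent experiments.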

[2] = Cytotoxicity against mouse ScN2a cells assessed as cell viability at 0.1 uM after 5 days by MTT assay relative to control; format: cell-based; details: read-out: Activity
Method in brief: (§2)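 ScN2a cells were seeded in MEM at 2.5×10^4 cells/mL and allowed to settle for 2 h. Compounds (DMSO stock, diluted in EtOH then medium) were added at 0.1, 1 and 10 μM for 5 days at 37 °C under 5% CO2. MTT (5 mg/mL) was applied for 3 h and solubilized with DMSO/2-propanol. Plates were read at 570/690 nm. Viability is given as % of untreated control, mean ± SD of three independent experiments.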

[3] = Cytotoxicity against mouse ScN2a cells assessed as cell viability at 1 uM after 5 days by MTT assay relative to control; format: cell-based; details: read-out: Activity; method in brief: as §2
[4] = Cytotoxicity against mouse ScN2a cells assessed as cell viability at 10 uM after 5 days by MTT assay relative to control; format: cell-based; details: read-out: Activity; method in brief: as §2
Mus musculus [5] = species on record: Mus musculus; test: Antiprion activity against mouse prion protein RML infected mouse ScN2a cells assessed as proteinase K-resistant PrPSc level at 1 uM incubated for 5 days followed by proteinase K digestion by Western blot method relative to control; method in brief: as §1
Mus musculus [6] = species on record: Mus musculus; test: Antiprion activity against mouse prion protein RML infected mouse ScN2a cells assessed as proteinase K-resistant PrPSc level at 0.1 uM incubated for 5 days followed by proteinase K digestion by Western blot method relative to control; method in brief: as §1
Mus musculus [7] = species on record: Mus musculus; test: Binding affinity to PrPSc aggregates in mouse prion protein RML infected mouse ScN2a cells incubated for 8 mins followed by proteinase K digestion using FITC filter by fluorescence confocal microscopic method
Method in brief: (§3)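 N2a or ScN2a cells were grown on coverslips for 24 h, then fixed and permeabilized (4% formaldehyde/0.1% Triton X-100, 1 h, RT) and denatured with 6 M GdnHCl for 10 min. Where PK was used: 20 µg/mL for 15 min at 37 °C, stopped with PMSF. After NGS blocking, cells were stained with compound at 0.025% in 80% EtOH for 8 min at RT. Imaging was by confocal microscopy with a FITC filter.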

Mus musculus [8] = species on record: Mus musculus; test: Binding affinity to proteinase K sensitive cellular prion protein in mouse N2A cells incubated for 8 mins by fluorescence confocal microscopic method; format: cell-based; method in brief: as §3
[9] = Antiprion activity against mouse prion protein RML infected mouse ScGT1 cells assessed as reduction in proteinase K-resistant PrPSc level incubated for 7 days followed by proteinase K digestion by ELISA; details: ScGT1, 168 h
[10] = Cytotoxicity against mouse ScN2a cells assessed as growth inhibition at 1 uM after 5 days by MTT assay relative to control; format: cell-based; details: read-out: GI; method in brief: as §2

Row | Compound | Activity (N2a) | Activity (Mus musculus [1]) [%] | viability at 120 h, 0.1 µM [2] [%] | viability at 120 h, 1 µM [3] [%] | viability at 120 h, 10 µM [4] [%] | Activity (Mus musculus [5]) [%] | Activity (Mus musculus [6]) [%] | Activity (Mus musculus [7]) | Activity (Mus musculus [8]) | IC50 [9] [µM] | inhibition at 120 h, 1 µM [10] [%]
1 | COC(=O)C1=CC2=NC(N/N=C/c3ccnc4ccccc34)=C3CC=CN3C2C=C1 (centres undefined) | inactive | 30 | 72.6 | 89.3 | 67.1 | 131 | 104 |  |  |  | 
2 | C(=C\c1ccco1)/NNc1nc2ccccc2n2cccc12 | inactive | 35 | 96.8 | 88.5 | 71.4 | 86 | 105 |  |  |  | 
3 | COC1=CC2=NC(N/N=C/c3ccnc4ccccc34)=C3CC=CN3C2C=C1 (centres undefined) | inactive | 9 | 107 | 96.3 | 83.3 | 35 | 76 | Active | inactive | 1.6 | 
4 | C1=CC2=NC(N/N=C/c3ccnc4ccccc34)=C3NC=CN3C2C=C1 (centres undefined) | inactive | 30 | 94.4 | 98.5 | 83.2 | 131 | 178 |  |  |  | 
5 | C1=CC2C(=NC(N/N=C/c3ccnc4ccccc34)=C3CC=CN32)N=C1 (centres undefined) | inactive | 83 | 104 | 98.6 | 75.6 | 144 | 128 |  |  |  | 
6 | Cc1ccc2c(c1)sc(-c1ccc(N(C)C)cc1)[n+]2C |  |  |  |  |  |  |  | Active |  |  | 
7 | C1=CC2=NC(N/N=C/c3ccc4ccccc4n3)=C3CC=CN3C2C=C1 (centres undefined) | inactive | 34 | 87.6 | 94.8 | 90.9 | 47 | 54 |  |  |  | 
8 | C1=CC2=NC(N/N=C/c3ccnc4ccccc34)=C3CC=CN3C2C=C1 (centres undefined) | inactive | 27 | 92.3 | 88.3 | 87 | 78 | 90 |  |  |  | 
9 | C(=C\c1cccs1)/NNc1nc2ccccc2n2cccc12 | inactive | 72 | 78.9 | 81.9 | 80.7 | 79 | 88 |  |  |  | 
10 | CC1=CC2=NC(N/N=C/c3ccnc4ccccc34)=C3CC=CN3C2C=C1C (centres undefined) | inactive | 29 | 96.7 | 98.6 | 86.5 | 100 | 137 |  |  |  | 
11 | c1ccc2c(NCCCCCCCCNc3c4c(nc5ccccc35)CCCC4)c3c(nc2c1)CCCC3 |  |  |  | 0.7 |  |  |  |  |  |  | > 20
12 | COc1ccc2c(C)cc(N/N=C/c3ccnc4ccccc34)nc2c1 | inactive | 13 | 93.9 | 84.8 | 83.8 | 77 | 88 |  |  |  | 
13 | FC1=CC2=NC(N/N=C/c3ccnc4ccccc34)=C3NC=CN3C2C=C1 (centres undefined) | inactive | 31 | 87.7 | 92.6 | 72.9 | 34 | 76 |  |  |  | 
14 | CN(CCCCNc1c2c(nc3ccccc13)CCCC2)CCCNc1c2c(nc3ccccc13)CCCC2 |  |  |  | 76.9 |  |  |  |  |  |  | > 20
15 | COC(=O)C1=CC2=NC(N/N=C/c3ccc4ccccc4n3)=C3CC=CN3C2C=C1 (centres undefined) |  |  | 92.6 | 88.2 | 45.4 |  |  |  |  |  | > 20
